Screens as filed in PubChem.
Mdm2-MdmX inh – inhibitors of human Mdm2-MdmX association, primary screen, cell-based, luminescence, split luciferase, SaOS-2, uHTS; SaOS-2 split-luciferase Mdm2/MdmX complementation; inhibition, % at 8 µM; hit rate 3% among 330,000;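 active means inhibition of at least 50% at 8 µM in the primary screen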
Target sequence (O15151 whole entry, looked up): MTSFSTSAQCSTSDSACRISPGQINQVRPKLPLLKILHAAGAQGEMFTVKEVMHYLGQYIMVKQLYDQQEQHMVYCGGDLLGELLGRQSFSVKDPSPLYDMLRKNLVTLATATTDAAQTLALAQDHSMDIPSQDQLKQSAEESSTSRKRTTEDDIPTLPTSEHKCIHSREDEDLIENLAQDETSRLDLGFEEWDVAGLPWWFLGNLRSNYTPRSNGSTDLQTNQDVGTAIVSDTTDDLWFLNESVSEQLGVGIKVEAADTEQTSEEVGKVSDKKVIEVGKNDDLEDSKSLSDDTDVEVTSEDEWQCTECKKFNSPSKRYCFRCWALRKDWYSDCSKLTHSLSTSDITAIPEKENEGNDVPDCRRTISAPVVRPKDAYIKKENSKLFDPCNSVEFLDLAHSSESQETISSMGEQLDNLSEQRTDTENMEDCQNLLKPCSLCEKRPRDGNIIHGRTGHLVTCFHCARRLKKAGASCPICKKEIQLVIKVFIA
Target sequence (Q00987 whole entry, looked up): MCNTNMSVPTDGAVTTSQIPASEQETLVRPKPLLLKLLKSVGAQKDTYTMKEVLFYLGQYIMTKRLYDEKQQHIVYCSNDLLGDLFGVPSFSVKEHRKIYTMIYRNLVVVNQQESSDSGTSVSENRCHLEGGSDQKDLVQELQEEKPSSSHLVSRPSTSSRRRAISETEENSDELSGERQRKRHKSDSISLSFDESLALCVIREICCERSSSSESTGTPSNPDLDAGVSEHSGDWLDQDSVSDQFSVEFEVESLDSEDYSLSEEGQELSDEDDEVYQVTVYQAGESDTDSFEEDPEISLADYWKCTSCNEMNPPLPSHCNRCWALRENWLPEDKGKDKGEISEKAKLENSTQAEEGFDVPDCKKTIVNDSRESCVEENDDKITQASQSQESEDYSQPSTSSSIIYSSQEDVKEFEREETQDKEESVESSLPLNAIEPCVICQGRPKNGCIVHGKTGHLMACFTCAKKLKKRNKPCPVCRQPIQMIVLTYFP
T cruzi inh – inhibitors of intracellular T. cruzi growth, primary screen, luminescence, NIH3T3 host cells | T. cruzi beta-gal in NIH3T3, 90 h | inhibition, % (concentration not given with the values) | hit rate 1.4% among 300,000 | AID 1885, 2009;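 active means mean inhibition across valid replicates above about 55%, limit read from the data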;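 further: signal also drops with host cell toxicity which is not excluded here; 0% = plate median of DMSO wells and 100% = zero luminescence signal; higher percent means less beta-gal luminescence so fewer parasites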
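Read-out: Parasite load inhibition, % | Test system: Mouse NIH/3T3 fibroblasts infected with β-gal-expressing T. cruzi Tulahuen C4 | Amount: 5,000 cells/well | Medium: DMEM, 2% fetal bovine serum | Signal: GalScreen β-gal luminescence, detergent lysis, 60 min | Timing: 3 h attach, ≥90 h co-culture | Also added: Tulahuen C4 trypomastigotes, 5000/well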
Beta apoptosis – inhibitors of cytokine-induced beta cell apoptosis, primary screen, luminescence. hit rate 0.8% among 300,000. AID 435005, 2010. INS-1E cytokine-induced death, ATP luminescence, 48 h; percent of positive-control rescue, neutral wells zero. protection from apoptosis, % (test concentration not listed);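 active means Every replicate reaches about 75%, or at least half do and their mean reaches it too, limit read from the data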;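 further: 0% = cytokine-treated negative control wells and 100% = positive control rescue; higher means more ATP so stronger rescue from cytokine killing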
Calb FLC – C. albicans growth inhibition with fluconazole, primary screen, CaCi-2 strain, Alamar Blue fluorescence | growth inhibition, % (concentration not given with the values) | hit rate 0.57% among 300,000 | C. albicans CaCi-2 (fluconazole-resistant clinical isolate) + fluconazole, 48 h;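 active means growth inhibition above about 58% in most replicates, limit read from the data, passing the limit was not always enough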;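 further: all wells also contain fluconazole at 8 µg/ml as a sub-toxic cotreatment; 0% = median of DMSO wells and 100% = median of geldanamycin control wells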
CSC inhib – cancer stem cell viability inhibitors, primary screen, luminescence. cancer stem cell-like cells viability. inhibition, % at 7.5 µM. hit rate 1.1% among 300,000. AID 2717, 2010; in the data active means inhibition above about 75%; tested in HMLE shEcad cells
NLRP3 yeast inh – NALP3 inflammasome inhibitors in reconstituted yeast, primary screen, luminescence, uHTS. inhibition, % at 10 µM. Yeast reconstituted NLRP3/ASC/caspase-1, beta-gal luminescence, 24 h. AID 2825, 2010. hit rate 0.39% among 330,000;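 active means inhibition of 50% or more; inactive means inhibition below 50%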;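 further: plate controls were induced DMSO wells for no effect and uninduced yeast grown without galactose for full effect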
Starred values were filed as active, the others as inactive. Most compounds without a hit are left out; they make up all but 5.3% or so of the library.

O=c1c2ccccc2nc(-c2ccco2)n1-c1ccncc1 was read as Mdm2-MdmX inh 2, T cruzi inh 3, Beta apoptosis 4, Calb FLC -3, CSC inhib 0 and NLRP3 yeast inh 3.
Screening CCN(CC)CCCN=C(C)c1c(O)n(C2CCCCC2)c(=O)[nH]c1=O returned Mdm2-MdmX inh -14, T cruzi inh 65*, Beta apoptosis -3, Calb FLC -1 and NLRP3 yeast inh 23.
For CN1CC=C(/C=C/c2ccc(-c3ccccc3)cc2)CC1 the results were Mdm2-MdmX inh -13, T cruzi inh 70*, Beta apoptosis 71, Calb FLC -15, CSC inhib 63 and NLRP3 yeast inh 19.
O=C1C2CCN(CC2)C1Cc1ccc(OCCOc2ccccc2)cc1 (stereo not given) was read as Mdm2-MdmX inh 7, T cruzi inh 5, Beta apoptosis -3, Calb FLC 109*, CSC inhib 18 and NLRP3 yeast inh 15.
Screening C/C=C1\NC(=O)[C@@H](NC(=O)[C@H](CCc2ccc(O)cc2)NC(=O)[C@H](C)NC(=O)[C@H](O)CO)[C@@H](C)OC(=O)[C@H](C(C)C)NC(=O)[C@H](Cc2ccc(O)cc2)N(C)C(=O)[C@H](Cc2ccccc2)N2C(=O)C(CC[C@H]2O)NC1=O (stereo not given in full) returned Mdm2-MdmX inh 3 and NLRP3 yeast inh 18.
`O=[N+]([O-])CCO` gave Mdm2-MdmX inh 13, Beta apoptosis 1, CSC inhib -15 and NLRP3 yeast inh 1.
For Nc1ccccc1N=Cc1c(O)n(CCC2=CCCCC2)c(=O)[nH]c1=O the results were Mdm2-MdmX inh 24, T cruzi inh -9, Beta apoptosis 97*, Calb FLC 17, CSC inhib 96* and NLRP3 yeast inh -3.
Screening COc1ccc2c(c1OC)CN1CCc3cc4c(cc3C1C2)OCO4 (stereo not given) returned Mdm2-MdmX inh 14, T cruzi inh 58*, Beta apoptosis 46, Calb FLC -14, CSC inhib -4 and NLRP3 yeast inh 17.
Screening Clc1ccccc1CN1CCNCC1 returned Mdm2-MdmX inh 13, T cruzi inh 3, Beta apoptosis -5, Calb FLC 41, CSC inhib 0 and NLRP3 yeast inh 15.
`Nc1nonc1OCCCCOc1nonc1N` gave Mdm2-MdmX inh 18, T cruzi inh -11, Beta apoptosis -15, Calb FLC -3, CSC inhib -10 and NLRP3 yeast inh 2.
`COc1ccc(N/N=C/c2c(O)n(-c3cccc(C)c3)c(=O)[nH]c2=O)cc1` gave Mdm2-MdmX inh 6, T cruzi inh -5, Beta apoptosis -10, Calb FLC 114*, CSC inhib 95* and NLRP3 yeast inh 19.
Screening COc1ccccc1CCNC1CCCCCC1 returned Mdm2-MdmX inh -18, T cruzi inh -14, Beta apoptosis -2, Calb FLC -12, CSC inhib 0 and NLRP3 yeast inh 29.
`COc1ccc(/C=N\N=C(N)N)cc1` gave Mdm2-MdmX inh -21, T cruzi inh 62*, Beta apoptosis -1, Calb FLC 7, CSC inhib -4 and NLRP3 yeast inh -1.
For CCCCCCn1c(=O)c(C(=O)Nc2cccc(C)n2)c(O)c2ccccc21 the results were Mdm2-MdmX inh 23, T cruzi inh 2, Calb FLC 3, CSC inhib -7 and NLRP3 yeast inh 8.
Screening O=C1NC(=O)N(c2ccccc2)C(=O)/C1=C/C=C/c1ccco1 returned Mdm2-MdmX inh -7, T cruzi inh -17, Beta apoptosis -3, Calb FLC -2, CSC inhib 88* and NLRP3 yeast inh 1.
For CCC(=NCCCN(CC)CC)c1c(O)n(C2CCCCC2)c(=O)[nH]c1=O the results were Mdm2-MdmX inh 6, T cruzi inh 66*, Beta apoptosis -1, Calb FLC -19, CSC inhib -9 and NLRP3 yeast inh -3.
